Active and inactive are the calls of the source. The rule behind the calls is not given here.
Columns and labels:
[1] = tested on: ORF 73 (Human herpesvirus 8), O40947 [UNDEFINED MUTATION]; assay: (§1) Inhibition of fluorescent labelled LBS2 DNA binding to human herpesvirus 8 C-terminal His-tagged LANA oligomerization deficient mutant DBD (1008 to 1146 residues) expressed in Escherichia coli BL21 (DE3) at 1 mM preincubated for 60 mins followed by fluorescent labelled LBS2 addition and measured after 90 mins by fluorescence polarization assay relative to control; details: Human gammaherpesvirus 8
In short: (§2)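 Single-concentration FP competition assay (1 mM or 500 µM compound). LANA DBD mutant (200 nM final) pre-incubated with compound for 60 min, then fluorescein-labelled LBS2 (10 nM final) added and incubated 90 min. Buffer was HEPES/NaCl/Tween20 with 5% DMSO. Read at excitation 485 nm, emission 520 nm. Percent inhibition from duplicates in two independent experiments.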

[2] = Binding affinity to fluorescent labelled LBS2 DNA (unknown origin) by fluorescence polarization assay
In short: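 Fixed concentration of His-tagged oligomerization-deficient LANA DBD mutant (aa1008-1146, 200 nM final) was pre-incubated 60 min with compound. Fluorescein-labelled LBS2 (10 nM final) was then added and incubated 90 min. Buffer was 10 mM HEPES, 150 mM NaCl, 0.005% Tween20, 5% DMSO. Polarization was read at ex 485/em 520 nm. Runs were done with and without LANA to exclude DNA or quenching interference. Duplicates, two independent experiments.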

[3] = target: T1, ORF 73 (Human herpesvirus 8, UniProt O40947); assay: as §1, with “(DE3)” for “(DE3) at 1 mM”, “assay” for “assay relative to control”; set-up: species or system Human gammaherpesvirus 8
In short: (§3)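 FP competition assay. His-tagged LANA DBD mutant (200 nM final) pre-incubated with serially varied compound for 60 min. Fluorescein-labelled LBS1, LBS2 or LBS3 (10 nM final) then added and incubated 90 min. Buffer was 10 mM HEPES, 150 mM NaCl, 0.005% Tween20 with 5% DMSO. Read at excitation 485 nm, emission 520 nm. Duplicates in two independent experiments. Runs without LANA checked for interference. IC50 derived from dose-response.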

[4] = tested on: ORF 73 (Human herpesvirus 8), O40947 [UNDEFINED MUTATION]; assay: (§4) Inhibition of 5'-Dy682-labelled LBS1/LBS2 DNA binding to human herpesvirus 8 C-terminal His-tagged LANA oligomerization deficient mutant DBD (1008 to 1146 residues) expressed in Escherichia coli BL21 (DE3) at 500 uM preincubated for 1 hr followed by 5'-Dy682-labelled LBS1 DNA addition and measured after 30 mins by electrophoretic mobility shift assay; details: Human gammaherpesvirus 8
In short: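 Native-gel EMSA with a longer Dy-682-labelled probe carrying both LBS1 and LBS2 (20 nM). LANA DBD mutant (200 nM) pre-incubated with compound (500 µM) for 1 h at RT in the dark. Buffer was Tris-HCl pH 7.5 with KCl, MgCl2, DTT, EDTA, glycerol, Tween20, BSA and poly(dI-dC). Band intensities normalised to percent inhibition. Run in duplicate; GST served as control.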

[5] = target: T1, ORF 73; assay: (§5) Inhibition of fluorescent labelled LBS3 DNA binding to human herpesvirus 8 C-terminal His-tagged LANA oligomerization deficient mutant DBD (1008 to 1146 residues) expressed in Escherichia coli BL21 (DE3) preincubated for 60 mins followed by fluorescent labelled LBS2 addition and measured after 90 mins by fluorescence polarization assay; set-up: species or system Human gammaherpesvirus 8; in short: as §3
[6] = tested on: ORF 73 (Human herpesvirus 8), O40947 [UNDEFINED MUTATION]; assay: as §4, with “LBS1” for “LBS1/LBS2”; details: Human gammaherpesvirus 8
In short: (§6)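 Native-gel EMSA. LANA DBD mutant (200 nM final) pre-incubated with compound for 1 h at RT in the dark, then Dy-682-labelled LBS1 probe (20 nM) added. Complex and free-probe band intensities normalised to 0–100% inhibition. Run in duplicate; purified GST served as control.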

[7] = target: T1, ORF 73; assay: as §5, with “LBS1” for “LBS3”; set-up: species or system Human gammaherpesvirus 8; in short: as §3
[8] = tested on: Human gammaherpesvirus 8; assay: Binding affinity to wild-type human herpesvirus 8 GST-tagged LANA C-terminal domain (934 to 1162 residues) assessed as change in melting temperature at 500 uM by differential scanning fluorimetry
In short: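 Thermal shift (DSF) used wild-type LANA C-terminal domain (aa934-1162) at 20 µM final and compound at 500 µM final. Buffer was 10 mM PBS pH 7.4, 5% DMSO, 0.05% Tween20. Melting was run in a real-time PCR instrument, and the change in denaturation temperature (TM) was recorded.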

[9] = tested on: Human gammaherpesvirus 8; assay: Binding affinity to wild-type human herpesvirus 8 His-tagged LANA C-terminal domain (934 to 1162 residues) at 500 uM by surface plasmon resonance analysis
[10] = target: T1, ORF 73; assay: Binding affinity to human herpesvirus human herpesvirus 8 C-terminal His-tagged LANA oligomerization deficient mutant DBD (1008 to 1146 residues) expressed in Escherichia coli BL21 (DE3) by microscale thermophoresis assay; set-up: species or system Human gammaherpesvirus 8
In short: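 His-tagged LANA DBD mutant labelled with a RED-tris NTA His-tag dye, used at 50 nM. Ligand titrated in a dose-response series starting at 1 mM. Buffer was 10 mM HEPES, 150 mM NaCl, 2 mM DTT, 0.005% Tween20 with 5% DMSO. KD derived from thermophoresis.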

[11] = tested on: ORF 73 (Human herpesvirus 8), O40947 [UNDEFINED MUTATION]; assay: Binding affinity to human herpesvirus 8 C-terminal His-tagged LANA oligomerization deficient mutant DBD (1008 to 1146 residues) expressed in Escherichia coli BL21 (DE3) at 1 mM by STD-NMR analysis; details: Human gammaherpesvirus 8
In short: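 STD NMR at 298 K, 500 MHz. Ligand at 1 mM final (40-fold excess) over LANA DBD mutant at 25 µM final. On-resonance irradiation at 0 ppm, off-resonance at -40 ppm. STD effect (I/I0) calculated per ligand proton. A free-compound control spectrum was recorded to check for artefacts.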

[12] = Inhibition of 5'-Dy682-labelled LBS1 DNA binding to GST-tagged LANA C-terminal domain (934 to 1162 residues) preincubated for 1 hr followed by 5'-Dy682-labelled LBS1 DNA addition and measured after 30 mins by electrophoretic mobility shift assay; set-up: species or system Human gammaherpesvirus 8
In short: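 Dose-dependent native-gel EMSA used Dy-682-labelled LBS1 probe with wild-type LANA CTD (aa934-1162). Protein was incubated with compound for 1 h at RT in the dark. IC50 was calculated from band intensities.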

[13] = target: T1, ORF 73; assay: as §4, with “LBS1” for “LBS1/LBS2”, “(DE3)” for “(DE3) at 500 uM”; set-up: species or system Human gammaherpesvirus 8; in short: as §6
[14] = tested on: ORF 73 (Human herpesvirus 8), O40947 [UNDEFINED MUTATION]; assay: as §1, with “500 uM” for “1 mM”; details: Human gammaherpesvirus 8; in short: as §2

Row | Compound | inhibition [1] | Activity [2] | IC50 ([3]; read-out: IC50) | also measured
1 | O=[N+]([O-])c1cccc(-n2ccnc2)c1 | 21% | inactive | – | –
2 | O=C(O)c1ccc(-n2ccnc2)cc1 | 13% | inactive | – | –
3 | COCc1cn(-c2ccc(C(=O)O)cc2)nn1 | – | inactive | 210 µM | –
4 | O=C(O)c1ccc(-n2cc(C3CC3)nn2)cc1 | – | inactive | 694 µM | –
5 | Nc1cccc(-n2ccnc2)c1 | inactive | inactive | – | –
6 | O=C(O)c1cccc(-n2ccnn2)c1 | 98% | inactive | – | –
7 | Nc1cccc(-c2cn(-c3ccc(C(=O)O)cc3)nn2)c1 | – | inactive | 109 µM | inhibition [4]: inactive; IC50 [5]: 106 µM; inhibition [6]: inactive; IC50 [7]: 136 µM
8 | O=[N+]([O-])c1ccc(-n2ccnc2)cc1 | 22% | inactive | – | –
9 | COC(=O)c1ccc(-n2cc(CO)nn2)cc1 | – | inactive | 84 µM | –
10 | Oc1ccccc1-n1ccnc1 | 51% | inactive | – | –
11 | COC(=O)c1cn(-c2ccc(C(=O)O)cc2)nn1 | – | inactive | 163 µM | –
12 | Nc1ccccc1-c1cn(-c2ccc(C(=O)O)cc2)nn1 | – | inactive | 28 µM | inhibition [4]: Active; IC50 [5]: 26 µM; inhibition [6]: Active; IC50 [7]: 25 µM
13 | Nc1ccc(-c2cn(-c3ccc(C(=O)O)cc3)nn2)cc1 | – | inactive | 14 µM | inhibition [4]: Active; IC50 [5]: 12 µM; inhibition [6]: Active; IC50 [7]: 19 µM
14 | O=C(O)c1cccc(-n2cc(-c3ccccc3)nn2)c1 | 43% | inactive | – | –
15 | O=C(O)c1ccccc1-n1ccnc1 | 50% | – | 333 µM | –
16 | COc1ccccc1-n1ccnc1 | 15% | inactive | – | –
17 | CC(=O)OCc1cn(-c2ccc(C(=O)O)cc2)nn1 | – | inactive | – | IC50 [3]: Not Active
18 | O=C(O)c1ccc(-n2cc(-c3ccc(NCC4CCCCC4)cc3)nn2)cc1 | – | inactive | – | IC50 [3]: Not Active
19 | O=C(O)c1ccccc1-n1cc(-c2ccccc2)nn1 | 13% | inactive | – | –
20 | Nc1ccccc1-n1ccnc1 | 25% | inactive | – | ΔTm [8]: -1.8 °C; Activity [9]: 15.7 RU
21 | Nc1ccc(-n2cc(-c3ccc(C(=O)O)cc3)nn2)cc1 | – | inactive | 19 µM | –
22 | O=C(O)c1ccccc1-n1ccnn1 | 12% | inactive | – | –
23 | COCc1cn(-c2ccc(C(=O)OC)cc2)nn1 | – | inactive | 237 µM | –

Row | Compound | inhibition [1] | Activity [2] | IC50 ([3]; read-out: IC50) | also measured
24 | O=C(O)c1ccc(-n2ccnn2)cc1 | 35% | inactive | – | –
25 | O=C(O)c1cccc(-n2ccnc2)c1 | 19% | inactive | – | –
26 | Nc1ccc(-n2ccnc2)cc1 | inactive | inactive | – | –
27 | O=C(O)c1ccc(-n2cc(-c3ccccc3)nn2)cc1 | – | inactive | 232 µM | –
28 | CC(=O)Nc1ccccc1-n1ccnc1 | 32% | inactive | – | –
29 | O=C(O)c1ccc(-n2cc(-c3cccc(NCCN4CCOCC4)c3)nn2)cc1 | – | inactive | – | IC50 [3]: Not Active
30 | O=C(O)c1ccc(-n2cc(-c3ccc(CO)cc3)nn2)cc1 | – | inactive | 27 µM | –
31 | Nc1ccccc1-n1cc(-c2ccc(C(=O)O)cc2)nn1 | – | inactive | 18 µM | inhibition [4]: Active; IC50 [5]: 26 µM; inhibition [6]: Active; IC50 [7]: 25 µM
32 | O=C(O)c1ccc(-n2cc(CO)nn2)cc1 | – | inactive | 79 µM | –
33 | Nc1cccc(-c2cn(-c3ccccc3)nn2)c1 | – | inactive | – | IC50 [3]: Not Active
34 | Nc1ccccc1-n1cnc2ccccc21 | 32% | inactive | – | –
35 | O=C(O)c1ccc(-c2cn(-c3cccnc3)nn2)cc1 | – | inactive | 17 µM | inhibition [4]: Active; Kd [10]: 23 µM; IC50 [5]: 19 µM; inhibition [6]: Active; IC50 [7]: 20 µM; Activity [11]: Active; IC50 [12]: 435 µM; IC50 [13]: 426 µM
36 | O=[N+]([O-])c1ccccc1-n1ccnc1 | 74% | inactive | – | –
37 | O=C(O)c1ccc(-n2cc(C3(O)CCCC3)nn2)cc1 | – | inactive | 159 µM | inhibition [4]: inactive; IC50 [5]: 39 µM; inhibition [6]: inactive; IC50 [7]: 104 µM
38 | NCc1cn(-c2ccc(C(=O)O)cc2)nn1 | – | inactive | 30 µM | –
39 | Cc1cn(-c2ccccc2N)cn1 | 91% | inactive | – | –
40 | COc1ccc(-c2cn(-c3ccc(C(=O)O)cc3)nn2)cc1 | – | inactive | – | inhibition [14]: 20%
41 | O=C(O)c1ccc(-n2cc(-c3cccc(NCC4CCCCC4)c3)nn2)cc1 | – | inactive | – | IC50 [3]: Not Active
42 | O=C(O)c1ccc(-c2cn(-c3ccc(O)cc3)nn2)cc1 | – | inactive | 52 µM | –
43 | O=C(O)c1ccc(-n2cc(-c3ccccc3NCC3CCCCC3)nn2)cc1 | – | inactive | – | IC50 [3]: Not Active
44 | Nc1ccccc1-n1cnc(Br)c1 | 13% | inactive | – | –
45 | O=C(O)c1ccc(-n2cc(-c3cccc(NCCc4ccccc4)c3)nn2)cc1 | – | inactive | – | IC50 [3]: Not Active
